The source of these data is ChEMBL document CHEMBL4808175 (J Med Chem, 2021).

In data set [1] the target is T1, cGMP-specific 3',5'-cyclic phosphodiesterase (Homo sapiens, UniProt O76074). Put plainly: Inhibition of recombinant full length GST-tagged PDE5A1 (unknown origin) expressed in baculovirus infected Sf9 insect cells using TAMRA-cGMP as substrate incubated for 1.5 hrs by IMAP-FP assay.
The target in data set [2] is cGMP-dependent 3',5'-cyclic phosphodiesterase (Homo sapiens, UniProt O00408). Put plainly: Inhibition of recombinant full length GST-tagged PDE2A (unknown origin) expressed in baculovirus infected Sf9 insect cells using TAMRA-cGMP as substrate incubated for 1.5 hrs by IMAP-FP assay. In short, it runs like this: (§1)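 PDE enzymes incubated with compound or vehicle and 50 nM TAMRA-cGMP or FAM-cAMP substrate for 1.5 h at 30 °C. Activity read by IMAP fluorescence polarization. IC50 from 10 concentrations, at least two replicates each, fitted by four-parameter logistic. Dose–response repeated at least twice; mean of at least two experiments.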

Data set [3] deals with 3',5'-cyclic-AMP phosphodiesterase 4B (Homo sapiens, UniProt Q07343). Put plainly: Inhibition of recombinant full length GST-tagged PDE4B2 (unknown origin) expressed in baculovirus infected Sf9 insect cells using FAM-cAMP as substrate incubated for 1.5 hrs by IMAP-FP assay. In short, it runs like this:
as §1

Data set [4] concerns the target T2, Cone cGMP-specific 3',5'-cyclic phosphodiesterase subunit alpha' (Homo sapiens, UniProt P51160). Put plainly: Inhibition of recombinant full length GST-tagged PDE6C (unknown origin) expressed in baculovirus infected Sf9 insect cells using TAMRA-cGMP as substrate incubated for 1.5 hrs by IMAP-FP assay. In short, it runs like this: as §1
The target of data set [5] is High affinity 3',5'-cyclic-AMP phosphodiesterase 7A (Homo sapiens, UniProt Q13946). The experiment in a line: Inhibition of recombinant GST-tagged PDE7A (122 to end residues) (unknown origin) expressed in baculovirus infected Sf9 insect cells using FAM-cAMP as substrate incubated for 1.5 hrs by IMAP-FP assay. Put shortly:
as §1

Data set [6] has as its target cAMP and cAMP-inhibited cGMP 3',5'-cyclic phosphodiesterase 10A (Homo sapiens, UniProt Q9Y233). Put plainly: Inhibition of recombinant GST-tagged full length PDE10A2 (unknown origin) expressed in baculovirus infected Sf9 insect cells using TAMRA-cGMP as substrate incubated for 1.5 hrs by IMAP-FP assay. Put shortly:
as §1

The target of data set [7] is Dual 3',5'-cyclic-AMP and -GMP phosphodiesterase 11A (Homo sapiens, UniProt Q9HCR9). Put plainly: Inhibition of recombinant GST-tagged full length PDE11A4 (unknown origin) expressed in baculovirus infected Sf9 insect cells using TAMRA-cGMP as substrate incubated for 1.5 hrs by IMAP-FP assay. In short, it runs like this: as §1
Data set [8] is filed under the species Homo sapiens. The experiment in a line: Selectivity ratio of IC50 for recombinant full length GST-tagged PDE6C (unknown origin) expressed in baculovirus infected Sf9 insect cells to IC50 for recombinant full length GST-tagged PDE5A1 (unknown origin) expressed in baculovirus infected Sf9 insect cells using TAMRA-cGMP as substrate incubated for 1.5 hrs by IMAP-FP assay using TAMRA-cGMP as substrate incubated for 1.5 hrs by IMAP-FP assay.

The species entered for data set [9] is Homo sapiens. The experiment in a line: Selectivity ratio of IC50 for recombinant GST-tagged full length PDE11A4 (unknown origin) expressed in baculovirus infected Sf9 insect cells to IC50 for recombinant full length GST-tagged PDE5A1 (unknown origin) expressed in baculovirus infected Sf9 insect cells using TAMRA-cGMP as substrate incubated for 1.5 hrs by IMAP-FP assay using TAMRA-cGMP as substrate incubated for 1.5 hrs by IMAP-FP assay.

For data set [10], the target named is T2, Cone cGMP-specific 3',5'-cyclic phosphodiesterase subunit alpha'. Put plainly: Inhibition of recombinant full length GST-tagged PDE6C (unknown origin) expressed in baculovirus infected Sf9 insect cells at 15 uM using TAMRA-cGMP as substrate incubated for 1.5 hrs by IMAP-FP assay relative to control. Put shortly: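 PDE6 activity measured at a single 15 μM compound concentration with TAMRA-cGMP substrate. Incubated 1.5 h at 30 °C and read by IMAP fluorescence polarization; percent inhibition relative to control.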

The target in data set [11] is T1, cGMP-specific 3',5'-cyclic phosphodiesterase. The experiment in a line: Competitive inhibition of recombinant 6His-tagged PDE5A1 catalytic domain (unknown origin) expressed in Escherichia coli assessed as increase in apparent Km up to 40 nM using varying levels TAMRA-cGMP or FAM-cAMP as substrate. As to conditions: dose nM <=40.
Data set [12] can be described thus: Protein binding in human plasma assessed as bound fraction by HPLC-MS/MS analysis. It counts as ADME, cell-free. As to conditions: read-out: PPB (converted). Put shortly:
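Human plasma spiked with compound at 10 μM, 1% DMSO final. Dialyzed against PBS pH 7.4 for 4 h at 37 °C. Both compartments diluted, acetonitrile-precipitated and quantified by HPLC-MS/MS. An undialyzed spiked control served for recovery; duplicates.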

The nature of data set [13]: Tmax in C57BL/6N mouse at 150 mg/kg, po administered as single dose measured up to 8 hrs by LC-MS/MS analysis. The class given is ADME, organism-based. The following applies: in vivo.
A short description of data set [14]: Cmax in C57BL/6N mouse at 150 mg/kg, po administered as single dose measured up to 8 hrs by LC-MS/MS analysis. The class given is ADME, organism-based. Set-up: route oral, dose 150 mg/kg, time <=8. The following applies: in vivo.
A short description of data set [15]: AUC (0 to 8 hrs) in C57BL/6N mouse at 150 mg/kg, po administered as single dose measured up to 8 hrs by LC-MS/MS analysis. As to conditions: in vivo. Set-up: route oral, dose 150 mg/kg, time <=8. The class given is ADME, organism-based.
Data set [16] is described as follows: Observed volume of distribution in C57BL/6N mouse at 150 mg/kg, po administered as single dose measured up to 8 hrs by LC-MS/MS analysis. The class given is ADME, organism-based. The following applies: in vivo.
Data set [17] is described as follows: Toxicity in athymic nude-Foxn1nu mouse assessed as drug tolerance at 50 to 150 mg/kg, po bid for 28 days. The class given is organism-based. The following applies: in vivo, 672 h, dose 50-150 mg/kg, time 28 day. Put shortly: (§2)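 Female athymic nude-Foxn1nu mice, 8–9 weeks, 18–24 g, n=4 per group. Oral gavage at 50, 100 or 150 mg/kg twice daily, or vehicle, for 28 days. Formulation ethanol/water/Maalox (7:3:90, v/v/v). Toxicity signs monitored daily. Body weight recorded daily in week 1, then twice weekly, as percent change from starting weight.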

A short description of data set [18]: Toxicity in athymic nude-Foxn1nu mouse assessed as body weight loss at 50 to 150 mg/kg, po bid measured immediately relative to control. The class given is organism-based. As to conditions: in vivo, dose 50-150 mg/kg. Put shortly: as §2
Data set [19] can be described thus: Toxicity in athymic nude-Foxn1nu mouse at 50 to 150 mg/kg, po bid for 28 days. It counts as organism-based. As to conditions: in vivo, 672 h, dose 50-150 mg/kg, time 28 day. In short, it runs like this: as §2
Data set [20] can be described thus: Toxicity in athymic nude-Foxn1nu mouse assessed as effect on liver at 50 to 150 mg/kg, po bid for 28 days. It counts as organism-based. The following applies: in vivo, 672 h, dose 50-150 mg/kg, time 28 day.
Data set [21] in a line: Toxicity in athymic nude-Foxn1nu mouse assessed as effect on spleen at 50 to 150 mg/kg, po bid for 28 days. As to conditions: in vivo, 672 h, dose 50-150 mg/kg, time 28 day. The class given is organism-based.
Data set [22] is described as follows: Half life in C57BL/6N mouse at 150 mg/kg, po administered as single dose measured up to 8 hrs by LC-MS/MS analysis. As to conditions: in vivo. It counts as ADME, organism-based.
For data set [23] the following is noted: human, microsomes, 1 h, 1 µM.
Data set [24] addresses High affinity cGMP-specific 3',5'-cyclic phosphodiesterase 9A (Homo sapiens, UniProt O76083). Put plainly: Inhibition of recombinant GST-tagged full length PDE9A2 (unknown origin) expressed in baculovirus infected Sf9 insect cells using substrate incubated for 1.5 hrs by IMAP-FP assay.

SMILES strings stand for the structures. The source made the active and inactive calls. The rule behind the calls is not given here.

T2 sequence (P51160 whole entry): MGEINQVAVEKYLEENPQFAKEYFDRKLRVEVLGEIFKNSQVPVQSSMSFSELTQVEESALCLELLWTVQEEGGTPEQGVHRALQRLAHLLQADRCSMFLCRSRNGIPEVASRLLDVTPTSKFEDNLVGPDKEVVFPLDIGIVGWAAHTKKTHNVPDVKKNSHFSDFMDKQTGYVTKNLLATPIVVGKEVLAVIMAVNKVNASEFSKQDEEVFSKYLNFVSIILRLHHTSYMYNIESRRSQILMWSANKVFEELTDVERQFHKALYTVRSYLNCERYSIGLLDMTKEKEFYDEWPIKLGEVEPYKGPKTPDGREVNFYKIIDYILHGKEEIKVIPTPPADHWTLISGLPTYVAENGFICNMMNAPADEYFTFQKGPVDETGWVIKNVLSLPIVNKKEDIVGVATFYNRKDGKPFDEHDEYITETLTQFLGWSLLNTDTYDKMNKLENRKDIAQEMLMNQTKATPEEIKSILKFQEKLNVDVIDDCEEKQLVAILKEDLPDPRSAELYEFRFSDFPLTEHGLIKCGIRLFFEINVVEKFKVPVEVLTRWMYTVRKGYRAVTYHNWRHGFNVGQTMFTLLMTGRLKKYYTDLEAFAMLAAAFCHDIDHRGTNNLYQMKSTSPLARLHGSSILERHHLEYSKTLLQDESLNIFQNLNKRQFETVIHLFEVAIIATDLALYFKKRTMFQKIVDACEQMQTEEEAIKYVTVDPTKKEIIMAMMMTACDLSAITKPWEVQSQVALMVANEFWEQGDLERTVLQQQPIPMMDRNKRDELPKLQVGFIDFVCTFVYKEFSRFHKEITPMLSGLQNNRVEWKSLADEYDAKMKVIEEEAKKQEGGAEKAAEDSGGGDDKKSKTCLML
3',5'-cyclic-AMP phosphodiesterase 4B, sequence (Q07343 whole entry): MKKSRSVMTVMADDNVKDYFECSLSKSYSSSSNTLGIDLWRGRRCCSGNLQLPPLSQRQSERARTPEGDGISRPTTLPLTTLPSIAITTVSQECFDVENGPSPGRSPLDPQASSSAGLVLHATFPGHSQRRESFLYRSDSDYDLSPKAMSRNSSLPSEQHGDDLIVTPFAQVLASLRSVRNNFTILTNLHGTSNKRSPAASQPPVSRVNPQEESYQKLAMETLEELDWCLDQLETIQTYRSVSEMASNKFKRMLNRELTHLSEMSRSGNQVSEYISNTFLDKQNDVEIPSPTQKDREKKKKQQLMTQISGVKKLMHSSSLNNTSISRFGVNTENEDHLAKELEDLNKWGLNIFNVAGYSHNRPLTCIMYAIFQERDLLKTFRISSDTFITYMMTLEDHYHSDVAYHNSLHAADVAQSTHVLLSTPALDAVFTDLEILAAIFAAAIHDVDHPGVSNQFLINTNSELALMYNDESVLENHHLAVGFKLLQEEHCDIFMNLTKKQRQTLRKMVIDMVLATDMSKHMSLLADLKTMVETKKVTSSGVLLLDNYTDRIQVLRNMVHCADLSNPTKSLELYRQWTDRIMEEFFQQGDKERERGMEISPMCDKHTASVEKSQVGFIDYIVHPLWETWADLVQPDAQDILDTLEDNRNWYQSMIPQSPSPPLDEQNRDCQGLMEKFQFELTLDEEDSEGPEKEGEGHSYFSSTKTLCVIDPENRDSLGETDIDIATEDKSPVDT
High affinity cGMP-specific 3',5'-cyclic phosphodiesterase 9A, sequence (O76083 whole entry): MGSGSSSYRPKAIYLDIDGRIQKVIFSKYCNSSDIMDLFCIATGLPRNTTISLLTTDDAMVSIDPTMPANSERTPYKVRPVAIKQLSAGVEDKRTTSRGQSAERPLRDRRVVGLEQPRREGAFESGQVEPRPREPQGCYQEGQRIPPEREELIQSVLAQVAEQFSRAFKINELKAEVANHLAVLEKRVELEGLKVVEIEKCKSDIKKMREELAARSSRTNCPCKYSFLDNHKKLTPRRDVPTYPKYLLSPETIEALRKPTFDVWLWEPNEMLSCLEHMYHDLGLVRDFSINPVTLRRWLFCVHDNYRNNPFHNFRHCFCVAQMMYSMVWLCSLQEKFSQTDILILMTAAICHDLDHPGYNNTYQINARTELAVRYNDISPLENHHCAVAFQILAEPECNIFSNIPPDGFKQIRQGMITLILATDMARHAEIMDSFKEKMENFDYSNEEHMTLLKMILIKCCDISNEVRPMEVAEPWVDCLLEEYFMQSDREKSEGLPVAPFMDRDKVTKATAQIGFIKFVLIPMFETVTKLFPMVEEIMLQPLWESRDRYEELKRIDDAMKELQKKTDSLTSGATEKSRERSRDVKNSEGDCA
cGMP-dependent 3',5'-cyclic phosphodiesterase, sequence (O00408 whole entry): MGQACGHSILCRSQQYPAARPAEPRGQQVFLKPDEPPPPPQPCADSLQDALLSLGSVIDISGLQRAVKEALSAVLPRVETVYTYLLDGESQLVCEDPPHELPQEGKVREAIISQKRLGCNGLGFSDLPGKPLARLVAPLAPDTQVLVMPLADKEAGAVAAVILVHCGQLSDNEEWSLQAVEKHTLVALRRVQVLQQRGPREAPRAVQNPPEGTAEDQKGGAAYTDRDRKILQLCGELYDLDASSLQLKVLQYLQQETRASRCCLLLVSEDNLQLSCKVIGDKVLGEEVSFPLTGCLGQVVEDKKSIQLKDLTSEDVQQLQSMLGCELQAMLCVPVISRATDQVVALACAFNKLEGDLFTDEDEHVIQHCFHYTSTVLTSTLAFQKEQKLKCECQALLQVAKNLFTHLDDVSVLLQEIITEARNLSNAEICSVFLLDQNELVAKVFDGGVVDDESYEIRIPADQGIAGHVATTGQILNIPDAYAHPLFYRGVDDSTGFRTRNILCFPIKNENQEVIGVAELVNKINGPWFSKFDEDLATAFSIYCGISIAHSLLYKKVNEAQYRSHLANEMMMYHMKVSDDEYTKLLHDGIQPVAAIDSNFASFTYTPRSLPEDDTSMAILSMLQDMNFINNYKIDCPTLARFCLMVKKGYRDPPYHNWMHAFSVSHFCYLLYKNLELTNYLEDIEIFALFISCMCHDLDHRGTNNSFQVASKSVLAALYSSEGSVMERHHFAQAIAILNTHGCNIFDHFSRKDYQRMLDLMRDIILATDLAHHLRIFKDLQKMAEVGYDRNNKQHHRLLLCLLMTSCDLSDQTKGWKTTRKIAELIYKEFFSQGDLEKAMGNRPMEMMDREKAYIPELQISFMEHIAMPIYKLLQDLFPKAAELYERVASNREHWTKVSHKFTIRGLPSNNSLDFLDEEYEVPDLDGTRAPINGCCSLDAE
High affinity 3',5'-cyclic-AMP phosphodiesterase 7A, sequence (Q13946 whole entry): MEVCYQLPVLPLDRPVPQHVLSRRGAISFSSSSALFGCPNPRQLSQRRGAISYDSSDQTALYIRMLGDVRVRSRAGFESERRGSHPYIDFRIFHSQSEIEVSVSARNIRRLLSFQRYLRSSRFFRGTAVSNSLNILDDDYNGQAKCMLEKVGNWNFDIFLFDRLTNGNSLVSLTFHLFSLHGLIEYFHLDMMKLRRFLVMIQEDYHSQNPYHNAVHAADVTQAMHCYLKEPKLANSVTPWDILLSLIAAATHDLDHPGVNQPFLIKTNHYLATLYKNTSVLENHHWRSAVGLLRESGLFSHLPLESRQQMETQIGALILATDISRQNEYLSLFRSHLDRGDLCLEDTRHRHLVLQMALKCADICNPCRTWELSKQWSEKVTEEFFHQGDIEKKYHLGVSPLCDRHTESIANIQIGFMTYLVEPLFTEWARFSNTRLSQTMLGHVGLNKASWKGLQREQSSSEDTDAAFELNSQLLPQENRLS
cAMP and cAMP-inhibited cGMP 3',5'-cyclic phosphodiesterase 10A, sequence (Q9Y233 whole entry): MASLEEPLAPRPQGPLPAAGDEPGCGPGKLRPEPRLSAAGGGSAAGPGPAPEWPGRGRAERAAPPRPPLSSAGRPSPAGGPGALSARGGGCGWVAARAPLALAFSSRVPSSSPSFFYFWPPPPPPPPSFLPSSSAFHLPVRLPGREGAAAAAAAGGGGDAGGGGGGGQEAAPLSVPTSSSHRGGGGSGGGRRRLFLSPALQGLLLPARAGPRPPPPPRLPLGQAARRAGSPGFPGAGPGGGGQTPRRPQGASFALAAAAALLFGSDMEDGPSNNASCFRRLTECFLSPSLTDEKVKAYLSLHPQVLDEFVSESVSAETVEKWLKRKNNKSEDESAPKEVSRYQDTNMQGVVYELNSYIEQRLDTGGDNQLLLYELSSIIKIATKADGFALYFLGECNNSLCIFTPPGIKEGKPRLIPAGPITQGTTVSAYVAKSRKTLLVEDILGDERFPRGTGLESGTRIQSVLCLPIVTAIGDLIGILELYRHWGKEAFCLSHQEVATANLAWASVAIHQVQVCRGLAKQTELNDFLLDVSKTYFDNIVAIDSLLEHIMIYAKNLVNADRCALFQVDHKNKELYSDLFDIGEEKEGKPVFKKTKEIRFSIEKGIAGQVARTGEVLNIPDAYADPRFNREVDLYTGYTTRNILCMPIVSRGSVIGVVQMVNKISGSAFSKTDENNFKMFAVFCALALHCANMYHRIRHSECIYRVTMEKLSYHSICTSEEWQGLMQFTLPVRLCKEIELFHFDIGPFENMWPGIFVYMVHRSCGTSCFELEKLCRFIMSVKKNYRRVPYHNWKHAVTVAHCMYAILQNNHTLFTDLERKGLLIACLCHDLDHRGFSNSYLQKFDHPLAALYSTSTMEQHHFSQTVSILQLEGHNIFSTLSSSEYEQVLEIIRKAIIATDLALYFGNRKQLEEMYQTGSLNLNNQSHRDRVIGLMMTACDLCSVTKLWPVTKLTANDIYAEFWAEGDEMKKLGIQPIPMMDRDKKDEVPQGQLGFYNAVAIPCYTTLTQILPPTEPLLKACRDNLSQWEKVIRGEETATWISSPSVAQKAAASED

For `COc1c(F)cc(C2CC(C(C)(C)C)=NN2c2ccc(C(=O)N3CCN(C)CC3)cc2)cc1F` (centres undefined), the 50% inhibitory concentration (IC50) in data set [1] was 0.001 µM; in data set [2], more than 10 µM; in data set [3], more than 10 µM; in [4] it was more than 10 µM; in data set [5], more than 10 µM; in [6], more than 10 µM. The IC50 in data set [7] and in data set [24] was more than 10 µM each time. The Ratio IC50 in the data set filed under Homo sapiens [8] and in the data set listed under Homo sapiens [9] was more than 10000 in each case. In addition, the inhibition in data set [10] was determined as 50%. Also, the inhibition entry in data set [11] is “Active”. Also, the fraction unbound in data set [12] was 0.02. In addition, in data set [13], the Tmax worked out at 2 h. Further, the peak level in [14] (Cmax) was 4000 ng/mL. In addition, the AUC(0-t) in data set [15] is 14100 ng·h/mL. In data set [16], the Vd came out at 625 mL. The Activity entry in data set [17] is on record as “Non-Toxic”; in data set [18] it was less than 5%; in data set [19], “Non-Toxic”; in data set [20], “Non-Toxic”; in data set [21], “Non-Toxic”. Also, the half-life in data set [22] is 2.33 h. This compound registered a t1/2 in data set [23] of 0.367 h.
